Experiments:
[1] = Drug metabolism in phenobarbital-induced rat liver microsomes assessed as cytochrome P450-mediated 4-hydroxy-3-(3-oxo-1-phenyl-1-butenyl)-2H-1-benzopyran-2-one metabolite formation at 3 umol measured per nmol of CYP450 under acidic conditions by LC-UV analysis in presence of cumene hydroperoxide; type: ADME
Procedure, shortened: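 Phenobarbital-induced rat liver microsomes (100 mg/kg/day ip for 3 days) with 8.0 mg protein and warfarin sodium 3.0 × 10^-6 mol in 4.0 mL TES–MgCl2 buffer, pH 7.4, at 37 °C. No NADPH generating system; started with cumene hydroperoxide 3.3 × 10^-5 mol and stopped after 5 min. Products quantified by LC against external standards.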

[2] = Drug metabolism in PCN-induced rat liver microsomes assessed as cytochrome P450-mediated 4-hydroxy-3-(3-oxo-1-phenyl-1-butenyl)-2H-1-benzopyran-2-one metabolite formation at 0.15 mmol measured per nmol of CYP450 under acidic conditions by LC-UV analysis in presence of cumene hydroperoxide; type: ADME
Procedure, shortened: (§1)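 Liver microsomes from PCN-induced rats (100 mg/kg/day ip in corn oil for 3 days), 200 mL at 2.0 mg protein/mL in TES–MgCl2, pH 7.4, with (R)-warfarin sodium 1.5 × 10^-4 mol. Preincubated 5 min at 37 °C with shaking, started with cumene hydroperoxide 1.6 × 10^-4 mol, given a second equal addition at 10 min, stopped at 30 min on ice. Product isolated by preparative C18 LC.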

[3] = Drug metabolism in PCN-induced rat liver microsomes assessed as cytochrome P450-mediated 4-oxo-3-(3-oxo-1-phenylbut-1-enyl)-4H-chromen-2-olate metabolite formation at 0.15 mmol measured under basic conditions by LC-UV analysis in presence of cumene hydroperoxide; type: ADME; procedure, shortened: as §1
[4] = Drug metabolism in rat liver microsomes assessed as cytochrome P450-mediated 4-hydroxy-3-(3-oxo-1-phenyl-1-butenyl)-2H-1-benzopyran-2-one metabolite formation measured for 10 mins by LC-UV analysis; type: ADME
Procedure, shortened: (§2)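 Time course with (S)-warfarin in uninduced rat liver microsomes (cytochrome P-450 1.0 nmol/mg protein; protein 2 mg/mL) at 37 °C and pH 7.4. NADPH-supported TES–MgCl2 incubation, with products quantified by LC. Single determination from a pool of five rats.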

[5] = Drug metabolism in rat liver microsomes assessed as cytochrome P450-mediated 4'-hydroxywarfarin metabolite formation measured for 10 mins by LC-UV analysis; type: ADME; procedure, shortened: as §2
[6] = Drug metabolism in rat liver microsomes assessed as cytochrome P450-mediated 6-hydroxywarfarin metabolite formation measured for 10 mins by LC-UV analysis; type: ADME; procedure, shortened: as §2
[7] = Drug metabolism in rat liver microsomes assessed as cytochrome P450-mediated 7-hydroxywarfarin metabolite formation measured for 10 mins by LC-UV analysis; type: ADME; procedure, shortened: as §2
[8] = Drug metabolism in rat liver microsomes assessed as cytochrome P450-mediated 4-hydroxy-3-(3-oxo-1-phenyl-1-butenyl)-2H-1-benzopyran-2-one metabolite formation measured after 10 mins by LC-UV analysis; type: ADME; procedure, shortened: as §2
[9] = Drug metabolism in rat liver microsomes assessed as cytochrome P450-mediated 4'-hydroxywarfarin metabolite formation measured after 10 mins by LC-UV analysis; type: ADME; procedure, shortened: as §2
[10] = Drug metabolism in rat liver microsomes assessed as cytochrome P450-mediated 6-hydroxywarfarin metabolite formation measured after 10 mins by LC-UV analysis; type: ADME; procedure, shortened: as §2
[11] = Drug metabolism in rat liver microsomes assessed as cytochrome P450-mediated 7-hydroxywarfarin metabolite formation measured after 10 mins by LC-UV analysis; type: ADME; procedure, shortened: as §2
[12] = Drug metabolism in rat liver microsomes assessed as cytochrome P450-mediated 4-hydroxy-3-(3-oxo-1-phenyl-1-butenyl)-2H-1-benzopyran-2-one metabolite formation at 3 umol measured under acidic conditions by LC-UV analysis in presence of NADPH; type: ADME
Procedure, shortened: (§3)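 Male Wistar rat liver microsomes, uninduced or phenobarbital-induced (100 mg/kg/day ip in saline for 3 days, harvested 24 h after the last dose). Per 4.0 mL of 0.01 M TES–0.002 M MgCl2, pH 7.4: (R)- or (S)-warfarin sodium 3.0 × 10^-6 mol, NADP 1.25 µmol, glucose 6-phosphate 62.1 µmol, 8.0 mg protein. Preincubated 1.0 min at 37 °C, started with yeast G6P dehydrogenase (5.0 units), stopped by filtration after 10 min. Products quantified by LC against external standards.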

[13] = Drug metabolism in phenobarbital-induced rat liver microsomes assessed as cytochrome P450-mediated 4-hydroxy-3-(3-oxo-1-phenyl-1-butenyl)-2H-1-benzopyran-2-one metabolite formation at 3 umol measured under acidic conditions by LC-UV analysis in presence of NADPH; type: ADME; procedure, shortened: as §3
[14] = Drug metabolism in rat liver microsomes assessed as cytochrome P450-mediated 4-oxo-3-(3-oxo-1-phenylbut-1-enyl)-4H-chromen-2-olate metabolite formation at 3 umol measured under basic conditions by LC-UV analysis in presence of NADPH; type: ADME; procedure, shortened: as §3
[15] = Drug metabolism in phenobarbital-induced rat liver microsomes assessed as cytochrome P450-mediated 4-oxo-3-(3-oxo-1-phenylbut-1-enyl)-4H-chromen-2-olate metabolite formation at 3 umol measured under basic conditions by LC-UV analysis in presence of NADPH; type: ADME; procedure, shortened: as §3
[16] = Drug metabolism in rat liver microsomes assessed as cytochrome P450-mediated 4-hydroxy-3-(3-oxo-1-phenyl-1-butenyl)-2H-1-benzopyran-2-one metabolite formation by LC-UV analysis in presence of nitrogen; type: ADME
Procedure, shortened: (§4)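 Same NADPH-supported microsomal incubation (warfarin 3.0 × 10^-6 mol, 8.0 mg protein, 4.0 mL TES–MgCl2, pH 7.4). Flasks were sealed with a septum and equilibrated under the stated gas atmosphere for 15 min on ice, then incubated at 37 °C. Products quantified by LC.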

[17] = Drug metabolism in rat liver microsomes assessed as cytochrome P450-mediated 4-hydroxy-3-(3-oxo-1-phenyl-1-butenyl)-2H-1-benzopyran-2-one metabolite formation by LC-UV analysis in presence of carbon monoxide-oxygen mixture at ratio of 80:20; type: ADME; procedure, shortened: as §4
[18] = Drug metabolism in rat liver microsomes assessed as cytochrome P450-mediated 4'-hydroxywarfarin metabolite formation by LC-UV analysis in presence of carbon monoxide-oxygen mixture at ratio of 80:20; type: ADME; procedure, shortened: as §4
[19] = Drug metabolism in rat liver microsomes assessed as cytochrome P450-mediated 6-hydroxywarfarin metabolite formation by LC-UV analysis in presence of carbon monoxide-oxygen mixture at ratio of 80:20; type: ADME; procedure, shortened: as §4
[20] = Drug metabolism in rat liver microsomes assessed as cytochrome P450-mediated 7-hydroxywarfarin metabolite formation by LC-UV analysis in presence of carbon monoxide-oxygen mixture at ratio of 80:20; type: ADME; procedure, shortened: as §4
[21] = Drug metabolism in PCN-induced rat liver microsomes assessed as cytochrome P450-mediated 4-hydroxy-3-(3-oxo-1-phenyl-1-butenyl)-2H-1-benzopyran-2-one metabolite formation at 0.15 mmol measured per nmol of CYP450 by LC-UV analysis

SMILES	Drug metabolism [4]	Drug metabolism [5]	Drug metabolism [6]	Drug metabolism [7]	Drug metabolism [8]	Drug metabolism [9]	Drug metabolism [10]	Drug metabolism [11]	other results
CC(=O)C[C@H](c1ccccc1)c1c(O)c2ccccc2oc1=O	metabolite_detected	metabolite_detected	metabolite_detected	metabolite_detected	metabolite_notdetected	metabolite_detected	metabolite_detected	metabolite_detected	Drug metabolism [1]: 0.15 nmol/min; Drug metabolism [2]: 0.423 nmol/min; Drug metabolism [3]: metabolite_detected
CC(=O)C[C@@H](c1ccccc1)c1c(O)c2ccccc2oc1=O	metabolite_detected	metabolite_detected	metabolite_detected	metabolite_detected	metabolite_notdetected	metabolite_detected	metabolite_detected	metabolite_detected	Drug metabolism [12]: metabolite_detected; Drug metabolism [13]: metabolite_detected; Drug metabolism [14]: metabolite_detected; Drug metabolism [15]: metabolite_detected; Drug metabolism [16]: metabolite_notdetected; Drug metabolism [17]: metabolite_detected; Drug metabolism [18]: metabolite_detected; Drug metabolism [19]: metabolite_detected; Drug metabolism [20]: metabolite_detected; Drug metabolism [21]: 0.19 nmol/min
